B1: Osa-1-4 twister ribozyme (parent)
chain: CCGCCUAACACUGCCAAUGCCGGUCCCAAGCCCGGAUAAAAGUGGAGGGGGCGG

The variants in this data set derive from B1. Nature of the data set: self-cleavage, relative activity (ratio to wild type); higher = more cleavage; co-transcriptional. The gist of the method: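 For each read, cleavage status was taken from whether upstream sequence was present. The reads came from an Oryza sativa twister ribozyme of 54 nucleotides, whose DNA template was synthesised with 97 % wild-type base and 1 % of each other base at the 48 positions downstream of the cleavage site. The template was transcribed in vitro at 37 °C for 2 h with co-transcriptional self-cleavage, and the RNA was reverse-transcribed using a template-switching oligonucleotide, PCR-amplified and deep-sequenced. Relative activity is the fraction cleaved normalised to wild type.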
Consider CCGCCUUACACUGCCAAUGCCGGUCUCAAGCCCGGAUAAAAGUGGAGGGGGCGG [A7U C26U], for which the self-cleavage came to 0.07.

With CCGCCUUACACUGCCAAUGCCGGUCGCAAGCCCGGAUAAAAGUGGAGGGGGCGG [A7U C26G], the self-cleavage was 0.05.

Consider CCGCCUUACACUGCCAAUGCCGGUCACAAGCCCGGAUAAAAGUGGAGGGGGCGG [A7U C26A], for which the self-cleavage was found to be 0.02.

Turning to CCGCCUUACACUGCGAAUGCCGGUCCCAAGCCCGGAUAAAAGUGGAGGGGGCGG [A7U C15G], the self-cleavage came to 0.11.

As for CCGCCUUACACUGCAAAUGCCGGUCCCAAGCCCGGAUAAAAGUGGAGGGGGCGG [A7U C15A], the self-cleavage was 0.06.

CCGCCUUACACUGCUAAUGCCGGUCCCAAGCCCGGAUAAAAGUGGAGGGGGCGG [A7U C15U]: the self-cleavage is 0.06.

Turning to CCGCCUGACACCGCCAAUGCCGGUCCCAAGCCCGGAUAAAAGUGGAGGGGGCGG [A7G U12C], the self-cleavage is 0.1.

In the case of CCGCCUGACACGGCCAAUGCCGGUCCCAAGCCCGGAUAAAAGUGGAGGGGGCGG [A7G U12G], the self-cleavage came to 0.12.

Take CCGCCUGACACAGCCAAUGCCGGUCCCAAGCCCGGAUAAAAGUGGAGGGGGCGG [A7G U12A]: the self-cleavage is 0.16.

Regarding CCGCCUGACACUGCCAAUGCCGGUCCCAAGCCCGCAUAAAAGUGGAGGGGGCGG [A7G G35C], the self-cleavage was 0.1.

Consider CCGCCUGACACUGCCAAUGCCGGUCCCAAGCCCGAAUAAAAGUGGAGGGGGCGG [A7G G35A], for which the self-cleavage was 0.31.

Regarding CCGCCUGACACUGCCAAUGCCGGUCCCAAGCCCGUAUAAAAGUGGAGGGGGCGG [A7G G35U], the self-cleavage stood at 0.2.

Take CCGCCUUACACUGCCAAUGCCGGUCCCAAGCCCGGAUAAAAGUGGAGGGGGUGG [A7U C52U]: the self-cleavage turned out to be 0.1.

With CCGCCUUACACUGCCAAUGCCGGUCCCAAGCCCGGAUAAAAGUGGAGGGGGAGG [A7U C52A], the self-cleavage is 0.12.

Turning to CCGCCUUACACUGCCAAUGCCGGUCCCAAGCCCGGAUAAAAGUGGAGGGGGGGG [A7U C52G], the self-cleavage was 0.12.

Turning to CCGCCUUACACUGCCAAUGCCGGUCCCAAGCGCGGAUAAAAGUGGAGGGGGCGG [A7U C32G], the self-cleavage is 0.04.

As for CCGCCUUACACUGCCAAUGCCGGUCCCAAGCACGGAUAAAAGUGGAGGGGGCGG [A7U C32A], the self-cleavage came out at 0.03.

Take CCGCCUUACACUGCCAAUGCCGGUCCCAAGCUCGGAUAAAAGUGGAGGGGGCGG [A7U C32U]: the self-cleavage came to 0.04.

As for CCGCCUGACACUGCCAAUGCCGGGCCCAAGCCCGGAUAAAAGUGGAGGGGGCGG [A7G U24G], the self-cleavage is 0.04.

On to CCGCCUGACACUGCCAAUGCCGGCCCCAAGCCCGGAUAAAAGUGGAGGGGGCGG [A7G U24C], for which the self-cleavage came to 0.07.

CCGCCUGACACUGCCAAUGCCGGACCCAAGCCCGGAUAAAAGUGGAGGGGGCGG [A7G U24A]: the self-cleavage came to 0.08.

On to CCGCCUUACACUACCAAUGCCGGUCCCAAGCCCGGAUAAAAGUGGAGGGGGCGG [A7U G13A], for which the self-cleavage is 0.04.

Regarding CCGCCUUACACUUCCAAUGCCGGUCCCAAGCCCGGAUAAAAGUGGAGGGGGCGG [A7U G13U], the self-cleavage was found to be 0.06.

For the variant CCGCCUUACACUCCCAAUGCCGGUCCCAAGCCCGGAUAAAAGUGGAGGGGGCGG [A7U G13C], the self-cleavage is 0.02.

Take CCGCCUGACACUGCCAAUGCCGGUCCCAAGCCCGGAUAAAAGUGGAGGGGGCAG [A7G G53A]: the self-cleavage stood at 0.16.

Consider CCGCCUGACACUGCCAAUGCCGGUCCCAAGCCCGGAUAAAAGUGGAGGGGGCUG [A7G G53U], for which the self-cleavage turned out to be 0.1.

On to CCGCCUGACACUGCCAAUGCCGGUCCCAAGCCCGGAUAAAAGUGGAGGGGGCCG [A7G G53C], for which the self-cleavage was found to be 0.06.

As to CCGCCUGACACUGCCAAUGCCGGUCCCAAGCCCGGAUAAAAGUCGAGGGGGCGG [A7G G44C], the self-cleavage came to 0.21.

As to CCGCCUGACACUGCCAAUGCCGGUCCCAAGCCCGGAUAAAAGUUGAGGGGGCGG [A7G G44U], the self-cleavage amounted to 0.15.

Regarding CCGCCUGACACUGCCAAUGCCGGUCCCAAGCCCGGAUAAAAGUAGAGGGGGCGG [A7G G44A], the self-cleavage was 0.13.

As for CCGCCUUACACUGCCAAUGCCGGUCCCAAGCCCGGAUAAAAGUGGAGGGGGCGG [A7U], the self-cleavage was found to be 0.07.

Turning to CCGCCUUACACUGCCAAUGCGGGUCCCAAGCCCGGAUAAAAGUGGAGGGGGCGG [A7U C21G], the self-cleavage was 0.05.

On to CCGCCUUACACUGCCAAUGCUGGUCCCAAGCCCGGAUAAAAGUGGAGGGGGCGG [A7U C21U], for which the self-cleavage turned out to be 0.1.

Consider CCGCCUUACACUGCCAAUGCAGGUCCCAAGCCCGGAUAAAAGUGGAGGGGGCGG [A7U C21A], for which the self-cleavage was found to be 0.08.

Regarding CCGCCUUACACUGCCAAUGCCGGUCCCAAGUCCGGAUAAAAGUGGAGGGGGCGG [A7U C31U], the self-cleavage came to 0.05.

As for CCGCCUUACACUGCCAAUGCCGGUCCCAAGACCGGAUAAAAGUGGAGGGGGCGG [A7U C31A], the self-cleavage amounted to 0.01.

Regarding CCGCCUUACACUGCCAAUGCCGGUCCCAAGGCCGGAUAAAAGUGGAGGGGGCGG [A7U C31G], the self-cleavage was 0.06.

For CCGCCUGACACUGCCAAUGCCGGUCCCAAGCCCGGAUAAAAGCGGAGGGGGCGG [A7G U43C], the self-cleavage came to 0.12.

Turning to CCGCCUGACACUGCCAAUGCCGGUCCCAAGCCCGGAUAAAAGAGGAGGGGGCGG [A7G U43A], the self-cleavage worked out at 0.2.

As for CCGCCUGACACUGCCAAUGCCGGUCCCAAGCCCGGAUAAAAGGGGAGGGGGCGG [A7G U43G], the self-cleavage is 0.11.

CCGCCUGACACUGCCAAUGCCGGUCCCAAGCCCGGAUAAAAGUGGAGGGGCCGG [A7G G51C]: the self-cleavage came to 0.05.

CCGCCUGACACUGCCAAUGCCGGUCCCAAGCCCGGAUAAAAGUGGAGGGGACGG [A7G G51A]: the self-cleavage came to 0.12.

For CCGCCUGACACUGCCAAUGCCGGUCCCAAGCCCGGAUAAAAGUGGAGGGGUCGG [A7G G51U], the self-cleavage came to 0.08.

For CCGCCUGACACUGCCAAUGCCGGUCCCAAGCCCGGAUAAAAGUGGAGGGUGCGG [A7G G50U], the self-cleavage amounted to 0.16.

In the case of CCGCCUGACACUGCCAAUGCCGGUCCCAAGCCCGGAUAAAAGUGGAGGGAGCGG [A7G G50A], the self-cleavage worked out at 0.17.

With CCGCCUGACACUGCCAAUGCCGGUCCCAAGCCCGGAUAAAAGUGGAGGGCGCGG [A7G G50C], the self-cleavage stood at 0.16.

Consider CCGCCUGACACUGCCAAUGCCGGUCCCAAGCCCAGAUAAAAGUGGAGGGGGCGG [A7G G34A], for which the self-cleavage is 0.21.

Turning to CCGCCUGACACUGCCAAUGCCGGUCCCAAGCCCUGAUAAAAGUGGAGGGGGCGG [A7G G34U], the self-cleavage is 0.12.

For the variant CCGCCUGACACUGCCAAUGCCGGUCCCAAGCCCCGAUAAAAGUGGAGGGGGCGG [A7G G34C], the self-cleavage is 0.14.

(Values after the RNAGym collection of RNA variant scans (doi:10.1002/anie.201605470).)
